Assay results as given in ChEMBL document CHEMBL1145385, “Functional differences in epigenetic modulators-superiority of mercaptoacetamide-based histone deacetylase inhibitors relative to hydroxamates in cortical neuron neuroprotection studies” (J Med Chem, 2007).
Activity calls are given as the source filed them. No cut-off for these calls is given here.

What was measured:
Histone deacetylase 8 = target: T1, Histone deacetylase 8 (Homo sapiens, UniProt Q9BY41); test: Inhibition of His-tagged HDAC8 expressed in Sf9 cells by fluorescence-based assay
T1 sequence (Q9BY41 whole entry): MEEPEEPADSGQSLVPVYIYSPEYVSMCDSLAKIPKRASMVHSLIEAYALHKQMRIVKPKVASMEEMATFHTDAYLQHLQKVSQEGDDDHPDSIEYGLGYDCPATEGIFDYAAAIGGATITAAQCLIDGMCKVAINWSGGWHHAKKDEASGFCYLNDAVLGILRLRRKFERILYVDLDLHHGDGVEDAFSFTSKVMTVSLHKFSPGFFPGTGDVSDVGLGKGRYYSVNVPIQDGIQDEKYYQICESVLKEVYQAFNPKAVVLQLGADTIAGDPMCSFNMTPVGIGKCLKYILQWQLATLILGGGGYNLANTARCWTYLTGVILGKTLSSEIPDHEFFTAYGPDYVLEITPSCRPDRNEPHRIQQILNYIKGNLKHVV

[1] = target: T2, Polyamine deacetylase HDAC10 (Homo sapiens, UniProt Q969S8); test: Inhibition of His-tagged HDAC10 expressed in Sf9 cells by fluorescence-based assay
T2 sequence (Q969S8 whole entry): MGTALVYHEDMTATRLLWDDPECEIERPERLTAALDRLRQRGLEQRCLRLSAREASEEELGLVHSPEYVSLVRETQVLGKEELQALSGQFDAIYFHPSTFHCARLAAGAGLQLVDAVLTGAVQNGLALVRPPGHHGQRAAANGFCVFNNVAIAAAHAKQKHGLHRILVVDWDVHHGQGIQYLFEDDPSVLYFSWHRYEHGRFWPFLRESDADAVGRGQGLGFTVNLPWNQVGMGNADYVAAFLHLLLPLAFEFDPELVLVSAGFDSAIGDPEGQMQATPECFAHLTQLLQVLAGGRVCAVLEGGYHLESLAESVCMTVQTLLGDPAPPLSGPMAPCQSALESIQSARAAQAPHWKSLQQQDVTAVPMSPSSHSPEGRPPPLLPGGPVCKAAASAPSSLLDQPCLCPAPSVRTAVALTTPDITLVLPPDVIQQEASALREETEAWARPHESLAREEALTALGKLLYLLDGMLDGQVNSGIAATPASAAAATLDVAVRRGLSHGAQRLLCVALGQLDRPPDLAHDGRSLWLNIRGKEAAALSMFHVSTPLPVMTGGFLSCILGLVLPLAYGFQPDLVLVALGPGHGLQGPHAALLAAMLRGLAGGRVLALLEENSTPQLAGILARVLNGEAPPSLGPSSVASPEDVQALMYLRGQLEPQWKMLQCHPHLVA

[2] = target: T3, Protein deacetylase HDAC6 (Homo sapiens, UniProt Q9UBN7); test: Inhibition of His-tagged HDAC6 expressed in Sf9 cells by fluorescence-based assay
T3 sequence (Q9UBN7 whole entry): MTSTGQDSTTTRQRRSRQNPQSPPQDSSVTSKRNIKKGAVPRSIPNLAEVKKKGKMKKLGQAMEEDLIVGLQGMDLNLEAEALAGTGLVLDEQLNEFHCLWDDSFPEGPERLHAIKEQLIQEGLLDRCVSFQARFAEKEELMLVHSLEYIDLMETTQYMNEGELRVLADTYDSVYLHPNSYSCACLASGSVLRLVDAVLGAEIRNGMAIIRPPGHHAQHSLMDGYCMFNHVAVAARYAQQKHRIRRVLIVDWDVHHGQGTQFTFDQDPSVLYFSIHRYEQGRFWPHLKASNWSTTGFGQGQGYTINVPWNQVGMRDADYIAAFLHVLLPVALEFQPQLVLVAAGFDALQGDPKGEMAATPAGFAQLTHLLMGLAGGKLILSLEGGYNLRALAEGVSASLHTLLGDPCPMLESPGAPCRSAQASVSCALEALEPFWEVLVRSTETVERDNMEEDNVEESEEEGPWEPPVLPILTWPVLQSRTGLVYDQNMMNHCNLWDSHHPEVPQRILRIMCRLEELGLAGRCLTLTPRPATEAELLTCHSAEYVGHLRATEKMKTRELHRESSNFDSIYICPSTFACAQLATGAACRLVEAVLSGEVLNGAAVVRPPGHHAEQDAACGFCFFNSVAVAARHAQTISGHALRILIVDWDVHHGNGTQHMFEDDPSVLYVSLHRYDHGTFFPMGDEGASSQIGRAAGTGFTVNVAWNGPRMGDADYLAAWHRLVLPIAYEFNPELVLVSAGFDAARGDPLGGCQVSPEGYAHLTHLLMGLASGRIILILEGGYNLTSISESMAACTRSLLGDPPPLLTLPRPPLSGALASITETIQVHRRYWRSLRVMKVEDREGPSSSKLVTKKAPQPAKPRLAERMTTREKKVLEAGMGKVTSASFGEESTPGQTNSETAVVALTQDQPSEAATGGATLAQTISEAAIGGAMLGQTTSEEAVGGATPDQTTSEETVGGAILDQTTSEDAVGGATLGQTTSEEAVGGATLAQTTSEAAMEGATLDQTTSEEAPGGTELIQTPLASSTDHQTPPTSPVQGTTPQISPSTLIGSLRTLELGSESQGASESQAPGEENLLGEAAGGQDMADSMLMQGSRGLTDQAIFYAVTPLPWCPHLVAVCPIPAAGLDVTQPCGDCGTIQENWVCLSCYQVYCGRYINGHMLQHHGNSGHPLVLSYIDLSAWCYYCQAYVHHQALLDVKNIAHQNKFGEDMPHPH

Histone deacetylase 1 = Histone deacetylase 1 (Homo sapiens, UniProt Q13547); test: Inhibition of His-tagged HDAC1 expressed in Sf9 cells by fluorescence-based assay
Histone deacetylase 2 = Histone deacetylase 2 (Homo sapiens, UniProt Q92769); test: Inhibition of His-tagged HDAC2 expressed in Sf9 cells by fluorescence-based assay
neuronal [3] = test: Protection against HCA-induced oxidative stress Sprague-Dawley rat neuronal cells at 10 uM; type: functional, cell-based
Method in brief: (§1)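 Cortical neurons from E17 Sprague-Dawley rat fetuses, used 24 h after plating, in MEM with 5.5 g/L glucose, 10% fetal calf serum, 2 mM L-glutamine, 100 µM cystine; 5 mM HCA (pH 7.5) added together with compound (10 µM unless stated); viability after 48 h by MTT and calcein-AM/ethidium homodimer-1 staining; mean ± SE of four replicates.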

Primary neuron = test: Increase in histone H4 acetylation in Sprague-Dawley rat neurons at 50 uM after 8 hrs; type: functional
Method in brief: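 Rat primary cortical neurons (fetal Sprague-Dawley, E17) treated 8 h; histones acid-extracted (0.4 N H2SO4) from nuclei, TCA-precipitated, run on 15% SDS gel; immunoblot with acetyl-H4 (1:1000) and total H4 (1:4000) antibodies, 3 h RT, HRP secondary 2 h, enhanced chemiluminescence detection.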

neuronal [4] = test: Protection against HCA-induced oxidative stress in Sprague-Dawley rat neuronal cells by MTT assay; type: functional, cell-based; method in brief: as §1
[5] = Toxicity against Sprague-Dawley rat neuronal cells at 50 uM; type: cell-based

Histone deacetylase 2, sequence (Q92769 whole entry): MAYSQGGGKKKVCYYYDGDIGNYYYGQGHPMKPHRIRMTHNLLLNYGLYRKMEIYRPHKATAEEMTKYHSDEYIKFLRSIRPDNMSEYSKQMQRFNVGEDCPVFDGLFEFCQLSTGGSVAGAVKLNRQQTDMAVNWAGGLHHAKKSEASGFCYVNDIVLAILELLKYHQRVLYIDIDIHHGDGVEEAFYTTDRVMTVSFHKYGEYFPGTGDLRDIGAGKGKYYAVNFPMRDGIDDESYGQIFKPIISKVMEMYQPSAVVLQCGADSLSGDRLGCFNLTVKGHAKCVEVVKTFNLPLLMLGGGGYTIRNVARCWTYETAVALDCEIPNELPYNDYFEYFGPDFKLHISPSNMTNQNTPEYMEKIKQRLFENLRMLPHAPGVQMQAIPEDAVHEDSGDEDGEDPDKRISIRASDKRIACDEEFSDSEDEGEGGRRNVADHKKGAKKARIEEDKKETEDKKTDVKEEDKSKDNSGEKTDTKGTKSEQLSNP
Histone deacetylase 1, sequence (Q13547 whole entry): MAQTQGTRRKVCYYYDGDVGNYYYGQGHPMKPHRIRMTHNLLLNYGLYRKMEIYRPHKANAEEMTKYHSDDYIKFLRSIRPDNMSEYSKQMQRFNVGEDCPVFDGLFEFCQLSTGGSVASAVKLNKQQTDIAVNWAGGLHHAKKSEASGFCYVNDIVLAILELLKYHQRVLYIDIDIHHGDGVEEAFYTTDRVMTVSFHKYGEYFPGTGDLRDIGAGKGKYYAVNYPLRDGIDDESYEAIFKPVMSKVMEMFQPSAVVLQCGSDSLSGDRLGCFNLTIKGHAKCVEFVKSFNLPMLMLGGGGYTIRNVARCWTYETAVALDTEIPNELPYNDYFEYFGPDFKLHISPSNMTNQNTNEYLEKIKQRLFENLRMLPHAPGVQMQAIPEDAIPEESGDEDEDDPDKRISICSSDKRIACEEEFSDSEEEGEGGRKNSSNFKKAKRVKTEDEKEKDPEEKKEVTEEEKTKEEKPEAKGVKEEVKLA

| SMILES | IC50 (Histone deacetylase 8) [nM] | IC50 [1] [nM] | IC50 [2] [nM] | IC50 (Histone deacetylase 1) [nM] | IC50 (Histone deacetylase 2) [nM] | Activity (neuronal [3]) | Activity (Primary neuron) | Activity (neuronal [4]) | Activity [5] |
| --- | --- | --- | --- | --- | --- | --- | --- | --- | --- |
| N[C@@H](Cc1c[nH]c2ccccc12)C(=O)Nc1ccccc1-c1ccc(NC(=O)CCCCCCC(=O)NO)cc1 | 1720 | 28.3 | 5.4 | 26.7 | 167 | – | – | – | – |
| CN(C)c1ccc(C(=O)NCCCCCNC(=O)CS)cc1 | 10200 | 1540 | 114 | 1080 | – | – | – | – | – |
| O=C(CCCCCNC(=O)NC12CC3CC(CC(C3)C1)C2)NO | 3410 | 173 | 102 | 152 | 1050 | – | – | – | – |
| O=C(CS)NCCCCCC(=O)Nc1cccc2cccnc12 | 6120 | 10700 | 95.3 | 3220 | 7380 | Active | Active | – | – |
| CN(C)c1ccc(CNC(=O)NCCC(=O)NO)cc1 | 1050 | 178 | 45.5 | 130 | 492 | – | – | – | – |
| N[C@@H](Cc1ccc(O)cc1)C(=O)Nc1ccccc1-c1ccc(NC(=O)CCCCCCC(=O)NO)cc1 | 2060 | 42.1 | 9 | 36.9 | 205 | – | – | – | – |
| O=C(CCCCCCC(=O)Nc1nc(-c2cccc([N+](=O)[O-])c2)cs1)NO | 4090 | 11.1 | 3.7 | 8.5 | 113 | – | – | – | – |

Continued, in another order:

| IC50 (Histone deacetylase 8) [nM] | IC50 [1] [nM] | IC50 [2] [nM] | IC50 (Histone deacetylase 1) [nM] | IC50 (Histone deacetylase 2) [nM] | SMILES | Activity (neuronal [3]) | Activity (Primary neuron) | Activity (neuronal [4]) | Activity [5] |
| --- | --- | --- | --- | --- | --- | --- | --- | --- | --- |
| > 30000 | 29700 | 620 | 11900 | > 30000 | CN(C)c1ccc(C(=O)NCCCCNC(=O)CS)cc1 | – | – | – | – |
| 19100 | 3430 | 482 | 1430 | 4640 | CN(C)c1ccc(C(=O)NCCCCCCNC(=O)CS)cc1 | Active | Active | – | – |
| 13900 | > 30000 | 2010 | 10800 | > 30000 | O=C(CS)NCCCCCCNC(=O)Nc1ccccc1 | – | inactive | Dose-dependent effect | Non-toxic |
| 1740 | 176 | 34.5 | 209 | 647 | CN(C)c1ccc(NC(=O)NCCCCCCC(=O)NO)cc1 | – | – | – | – |
| 12300 | 8780 | 216 | 5260 | > 30000 | CN(C)c1ccc(C(=O)NCCCNC(=O)CS)cc1 | – | inactive | Dose-dependent effect | Non-toxic |
